Assay [1] has as its system HeLa. Briefly: Antiproliferative activity against human HeLa cells assessed as cell survival ratio at 0.1 uM treated 1 hr before 2Gy ionizing radiation measured after 6 to 8 days by DMR clonogenic assay. In kind it is functional. The method in brief:
(§1)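 HeLa cells seeded in 6-well dishes, incubated overnight at 37 °C/5% CO2, pre-treated 1 h with vehicle or inhibitor (0.1 or 0.5 μM), then given 2 Gy X-ray IR and held overnight. Medium then replaced without compound and culture continued 6-8 days. Colonies Giemsa-stained and counted automatically. DMR = % survival (vehicle, 2 Gy) / % survival (compound, 2 Gy).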

In assay [2] the test system is HeLa. In words: Antiproliferative activity against human HeLa cells assessed as cell survival ratio at 0.5 uM treated 1 hr before 2Gy ionizing radiation measured after 6 to 8 days by DMR clonogenic assay. In kind it is functional. The method in brief: as §1
The target in assay [3] is DNA-dependent protein kinase catalytic subunit (Homo sapiens, UniProt P78527). In words: Inhibition of human DNA-PK using GST-tagged p53N66 as substrate after 1 hr by ELISA-based chemiluminiscence assay. A general note: An ELISA detects its analyte on a solid surface through an enzyme-linked reagent.
DNA-dependent protein kinase catalytic subunit, sequence (P78527 whole entry): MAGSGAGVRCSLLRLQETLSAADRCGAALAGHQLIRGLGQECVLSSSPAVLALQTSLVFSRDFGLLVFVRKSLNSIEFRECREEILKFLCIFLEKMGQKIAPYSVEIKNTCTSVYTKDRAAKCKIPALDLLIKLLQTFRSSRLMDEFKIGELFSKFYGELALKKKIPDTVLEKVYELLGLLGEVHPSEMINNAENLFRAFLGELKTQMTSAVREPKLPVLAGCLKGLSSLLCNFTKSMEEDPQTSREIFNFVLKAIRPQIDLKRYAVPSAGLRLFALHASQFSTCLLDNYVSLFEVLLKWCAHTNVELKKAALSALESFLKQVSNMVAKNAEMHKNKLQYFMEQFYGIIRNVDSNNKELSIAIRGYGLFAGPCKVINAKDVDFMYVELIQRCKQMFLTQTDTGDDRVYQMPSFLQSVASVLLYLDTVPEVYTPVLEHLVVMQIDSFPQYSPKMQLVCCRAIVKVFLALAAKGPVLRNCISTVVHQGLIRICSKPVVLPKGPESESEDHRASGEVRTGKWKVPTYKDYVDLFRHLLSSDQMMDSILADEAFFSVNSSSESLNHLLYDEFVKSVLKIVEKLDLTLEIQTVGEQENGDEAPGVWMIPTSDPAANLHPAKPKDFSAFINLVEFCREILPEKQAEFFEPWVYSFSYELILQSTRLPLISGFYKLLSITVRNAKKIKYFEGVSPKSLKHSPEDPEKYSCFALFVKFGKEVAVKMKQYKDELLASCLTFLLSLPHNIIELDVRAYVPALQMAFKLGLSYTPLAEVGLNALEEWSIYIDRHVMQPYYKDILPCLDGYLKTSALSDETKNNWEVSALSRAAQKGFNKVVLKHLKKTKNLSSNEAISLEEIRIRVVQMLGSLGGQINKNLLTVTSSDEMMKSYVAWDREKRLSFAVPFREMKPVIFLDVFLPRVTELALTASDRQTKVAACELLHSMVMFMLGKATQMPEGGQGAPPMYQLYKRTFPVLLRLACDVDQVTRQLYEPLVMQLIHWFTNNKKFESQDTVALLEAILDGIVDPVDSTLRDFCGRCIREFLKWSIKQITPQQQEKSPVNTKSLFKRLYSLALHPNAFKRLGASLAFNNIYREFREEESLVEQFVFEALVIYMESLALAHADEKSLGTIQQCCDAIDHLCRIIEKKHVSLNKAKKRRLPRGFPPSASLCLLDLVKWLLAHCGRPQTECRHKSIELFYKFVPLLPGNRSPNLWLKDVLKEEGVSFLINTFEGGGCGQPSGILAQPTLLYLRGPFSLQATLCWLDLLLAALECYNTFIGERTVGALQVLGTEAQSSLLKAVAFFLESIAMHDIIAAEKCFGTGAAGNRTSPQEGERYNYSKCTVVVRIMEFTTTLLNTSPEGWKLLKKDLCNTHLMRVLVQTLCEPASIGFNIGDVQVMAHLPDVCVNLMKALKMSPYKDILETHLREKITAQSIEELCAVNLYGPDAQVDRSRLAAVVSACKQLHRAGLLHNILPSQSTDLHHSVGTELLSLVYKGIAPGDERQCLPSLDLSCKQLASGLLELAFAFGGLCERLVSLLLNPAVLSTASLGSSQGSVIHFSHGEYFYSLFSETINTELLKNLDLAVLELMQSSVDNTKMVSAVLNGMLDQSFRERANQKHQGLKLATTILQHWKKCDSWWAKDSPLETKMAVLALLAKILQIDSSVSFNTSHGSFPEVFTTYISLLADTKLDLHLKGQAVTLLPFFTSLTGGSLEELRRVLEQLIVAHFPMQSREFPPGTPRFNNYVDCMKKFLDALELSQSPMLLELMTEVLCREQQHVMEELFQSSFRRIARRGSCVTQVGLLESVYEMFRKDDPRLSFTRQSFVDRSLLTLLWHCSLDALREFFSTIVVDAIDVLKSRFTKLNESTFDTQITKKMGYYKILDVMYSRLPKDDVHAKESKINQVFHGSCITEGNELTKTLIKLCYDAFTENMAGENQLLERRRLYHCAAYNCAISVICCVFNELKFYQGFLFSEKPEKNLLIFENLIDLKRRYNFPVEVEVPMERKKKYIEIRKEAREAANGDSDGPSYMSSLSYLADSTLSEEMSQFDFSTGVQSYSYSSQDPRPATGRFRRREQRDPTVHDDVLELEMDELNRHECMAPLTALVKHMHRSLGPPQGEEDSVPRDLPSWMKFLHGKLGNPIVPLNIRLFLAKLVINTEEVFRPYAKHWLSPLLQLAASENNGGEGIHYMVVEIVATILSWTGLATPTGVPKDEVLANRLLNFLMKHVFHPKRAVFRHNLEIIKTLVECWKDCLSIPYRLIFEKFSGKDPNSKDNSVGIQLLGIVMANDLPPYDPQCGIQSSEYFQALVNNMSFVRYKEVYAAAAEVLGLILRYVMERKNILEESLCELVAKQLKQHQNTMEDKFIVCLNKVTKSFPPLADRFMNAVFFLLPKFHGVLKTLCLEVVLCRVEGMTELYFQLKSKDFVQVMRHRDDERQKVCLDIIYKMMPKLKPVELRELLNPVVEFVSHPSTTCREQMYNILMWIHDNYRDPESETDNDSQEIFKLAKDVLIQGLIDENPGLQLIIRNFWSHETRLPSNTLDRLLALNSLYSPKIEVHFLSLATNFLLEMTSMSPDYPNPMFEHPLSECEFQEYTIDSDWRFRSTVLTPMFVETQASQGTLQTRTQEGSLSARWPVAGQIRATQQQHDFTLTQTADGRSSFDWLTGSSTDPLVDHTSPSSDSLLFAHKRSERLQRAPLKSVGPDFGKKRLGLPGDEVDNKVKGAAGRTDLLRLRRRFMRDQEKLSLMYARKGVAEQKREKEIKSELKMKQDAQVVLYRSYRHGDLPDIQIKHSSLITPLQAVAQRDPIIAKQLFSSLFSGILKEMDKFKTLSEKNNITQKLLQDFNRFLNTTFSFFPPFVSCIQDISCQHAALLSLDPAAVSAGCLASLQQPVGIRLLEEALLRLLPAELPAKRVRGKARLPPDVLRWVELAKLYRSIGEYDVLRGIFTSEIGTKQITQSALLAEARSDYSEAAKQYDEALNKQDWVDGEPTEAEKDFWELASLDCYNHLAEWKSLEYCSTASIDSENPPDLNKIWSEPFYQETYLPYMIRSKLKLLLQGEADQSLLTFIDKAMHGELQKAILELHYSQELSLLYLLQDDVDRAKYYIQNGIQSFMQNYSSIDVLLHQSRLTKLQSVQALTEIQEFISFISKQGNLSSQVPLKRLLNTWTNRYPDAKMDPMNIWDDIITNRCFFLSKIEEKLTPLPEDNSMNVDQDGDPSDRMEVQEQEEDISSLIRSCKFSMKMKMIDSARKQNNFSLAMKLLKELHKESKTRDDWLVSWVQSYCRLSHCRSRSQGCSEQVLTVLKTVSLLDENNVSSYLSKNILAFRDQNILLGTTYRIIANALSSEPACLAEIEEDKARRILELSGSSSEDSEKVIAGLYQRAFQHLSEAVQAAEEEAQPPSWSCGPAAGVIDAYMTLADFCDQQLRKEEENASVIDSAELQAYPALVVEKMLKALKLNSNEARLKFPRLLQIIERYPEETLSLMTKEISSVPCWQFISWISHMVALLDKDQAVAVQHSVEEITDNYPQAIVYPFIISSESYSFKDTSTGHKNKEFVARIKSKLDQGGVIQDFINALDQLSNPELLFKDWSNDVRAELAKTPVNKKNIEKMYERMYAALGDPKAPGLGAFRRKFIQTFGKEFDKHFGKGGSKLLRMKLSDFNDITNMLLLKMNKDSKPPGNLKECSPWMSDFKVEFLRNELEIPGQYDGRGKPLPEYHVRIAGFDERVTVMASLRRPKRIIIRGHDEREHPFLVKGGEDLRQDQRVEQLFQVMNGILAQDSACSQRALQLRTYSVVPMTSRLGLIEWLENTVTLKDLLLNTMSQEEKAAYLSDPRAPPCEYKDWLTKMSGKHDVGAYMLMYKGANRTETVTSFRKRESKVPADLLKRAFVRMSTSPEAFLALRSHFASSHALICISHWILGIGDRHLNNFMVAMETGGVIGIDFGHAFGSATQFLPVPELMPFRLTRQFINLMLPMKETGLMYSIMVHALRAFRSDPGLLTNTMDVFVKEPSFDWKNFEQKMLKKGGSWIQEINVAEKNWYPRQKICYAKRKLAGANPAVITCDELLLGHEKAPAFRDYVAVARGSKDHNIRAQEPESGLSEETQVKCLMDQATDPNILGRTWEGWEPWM

pIC50: −log10 of the molar value.

As to `COc1ccc(CNCCC(=O)Nc2ccc(-c3cccc4c(=O)cc(N5CCOCC5)oc34)c3sc4ccccc4c23)cc1`, the Ratio in the assay on HeLa [1] is 1.7; in the assay on HeLa [2] it was 7.2. In assay [3], the pIC50 (commonly the IC50 on a negative log10 scale, so that one unit is a factor of ten) was 8.05.
Turning to `O=C(CCN1CCNCC1)Nc1ccc(-c2cccc3c(=O)cc(N4CCOCC4)oc23)c2sc3ccccc3c12`, the Ratio in the assay on HeLa [1] was determined as 1; with HeLa [2] it was 1.5. The molecule also showed a pIC50 in assay [3] of 7.43.
With `O=c1cc(N2CCOCC2)oc2c(-c3ccc(OCCNCCN4CCOCC4)c4c3sc3ccccc34)cccc12`, the values for the Ratio in the assay with HeLa [1] and with HeLa [2] were 1.4 and 10.1, respectively. Moreover, the pIC50 in assay [3] is 8.15.
In the same order, the values of `O=C(CNCCCN1CCOCC1)Nc1ccc(-c2cccc3c(=O)cc(N4CCOCC4)oc23)c2sc3ccccc3c12` are 2, 7.4 and 7.89.
Consider `O=C(CCN1CCN(CCOCCO)CC1)Nc1ccc(-c2cccc3c(=O)cc(N4CCOCC4)oc23)c2sc3ccccc3c12`, for which the Ratio is listed as 1.1 with HeLa [1] and 1 in the assay with HeLa [2]. The molecule also had a pIC50 in assay [3] of 7.54.
Take `CN(CCOc1ccc(-c2cccc3c(=O)cc(N4CCOCC4)oc23)c2sc3ccccc3c12)CC(N)=O`: the Ratio in the assay on HeLa [1] came to 1.4; in the assay on HeLa [2], 7.7. Moreover, the pIC50 in assay [3] is 8.52.
For `O=C(CN1CCOCC1)Nc1ccc(-c2cccc3c(=O)cc(N4CCOCC4)oc23)c2sc3ccccc3c12`, the Ratio was determined as 3.9 in the assay on HeLa [1] and 12.8 in the assay with HeLa [2]. Also, the pIC50 in assay [3] is 7.96.
In the same order, the values of `O=C(CCN1CCN(c2ccc(F)cc2)CC1)Nc1ccc(-c2cccc3c(=O)cc(N4CCOCC4)oc23)c2sc3ccccc3c12` are 1.5, 3.8 and 7.52.
For `CC(C)N1CCN(CC(=O)Nc2ccc(-c3cccc4c(=O)cc(N5CCOCC5)oc34)c3sc4ccccc4c23)CC1` the same measures were 1.7, 12.9 and 8.05.
In the same order, the values of `CN1CCCN(C(=O)COc2ccc(-c3cccc4c(=O)cc(N5CCOCC5)oc34)c3sc4ccccc4c23)CC1` are 1.1, 2 and 7.36.
On to `O=C(CCN1CCN(c2ncccn2)CC1)Nc1ccc(-c2cccc3c(=O)cc(N4CCOCC4)oc23)c2sc3ccccc3c12`, for which the Ratio is 1.6 in the assay on HeLa [1] and 7.1 in the assay with HeLa [2]. In assay [3], the pIC50 was 7.74.
Consider `O=C(CCNCCN1CCCCC1)Nc1ccc(-c2cccc3c(=O)cc(N4CCOCC4)oc23)c2sc3ccccc3c12`, for which the Ratio in the assay on HeLa [1] is given as 1; in the assay with HeLa [2], 3.3. Moreover, the pIC50 in assay [3] was 7.48.
In the case of `O=C(CN1CCN(c2ccccn2)CC1)Nc1ccc(-c2cccc3c(=O)cc(N4CCOCC4)oc23)c2sc3ccccc3c12`, the Ratio worked out at 1.8 with HeLa [1] and 9.9 in the assay with HeLa [2]. In assay [3], this molecule gave a pIC50 of 8.15.
In the same order, the values of `COCCNCC(=O)Nc1ccc(-c2cccc3c(=O)cc(N4CCOCC4)oc23)c2sc3ccccc3c12` are 1.2, 5.9 and 8.15.
In the same order, the values of `CN1CCN(CCC(=O)Nc2ccc(-c3cccc4c(=O)cc(N5CCOCC5)oc34)c3sc4ccccc4c23)CC1` are 1, 6.6 and 7.55.
For `COCCN1CCN(CC(=O)Nc2ccc(-c3cccc4c(=O)cc(N5CCOCC5)oc34)c3sc4ccccc4c23)CC1` the same measures were 2.2, 7.7 and 8.22.
Take `O=C(CN1CCN(CCOCCO)CC1)Nc1ccc(-c2cccc3c(=O)cc(N4CCOCC4)oc23)c2sc3ccccc3c12`: the Ratio in the assay with HeLa [1] was found to be 1.6; in the assay with HeLa [2] it was 3.2. This molecule gave a pIC50 in assay [3] of 8.22.
In the same order, the values of `O=c1cc(N2CCOCC2)oc2c(-c3ccc(OCCN4CCCCC4)c4c3sc3ccccc34)cccc12` are 1.4, 3.5 and 7.70.

These data come from ChEMBL document CHEMBL2417539, “1-substituted (Dibenzo[b,d]thiophen-4-yl)-2-morpholino-4H-chromen-4-ones endowed with dual DNA-PK/PI3-K inhibitory activity” (J Med Chem, 2013).
